Screening data (PubChem)
Fam108B counter: mouse Fam108B serine hydrolase inhibitors, primary screen, counter-screen for RBBP9 inhibitor project, biochemical, fluorescence polarization | recombinant Fam108B, FP-Rh probe fluorescence polarization | inhibition, % at 9.51 µM | 300,000 tested, 0.33% active;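 active means inhibition above the screen mean inhibition plus 3 SD, computed separately per campaign, cut at about 18% in these data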;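 further: inhibitors lower polarization as less probe binds the enzyme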
LYPLA2 counter: LYPLA2 inhibitors, primary screen, counter-screen for PME1 inhibitor project, biochemical, fluorescence polarization, FP-Rh probe ABPP. recombinant LYPLA2. 320,000 tested, 0.38% active. inhibition, % at 5.9 µM. Acyl-protein thioesterase 2 (Homo sapiens), O95372;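 active means inhibition above the screen-wide mean plus 3 SD, limit set per campaign, cut at about 26% in these data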
RBBP9 inh: human RBBP9 inhibitors, primary screen, biochemical, fluorescence polarization, FP-Rh probe, HTS | 220,000 tested, 0.2% active | Serine hydrolase RBBP9 (Homo sapiens), O75884 | recombinant RBBP9 | inhibition, % at 7.94 µM | AID 1515, 2009;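 active means inhibition above the campaign mean of all tested compounds plus 3 SD, cut at about 14% in these data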
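Measured by – fluorescence polarization · Test system – RBBP9 protein · Input – 2.5 µM RBBP9 dispensing solution, before mixing · Measure – percent inhibition from mP, scaled between DMSO and no-protein wells · Benchmarks – DMSO-treated enzyme wells and wells lacking RBBP9 · Times – preincubation 30 min plus labeling 45 min at 25 °C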
PME-1 primary: PME-1 inhibitors via competitive probe labeling, primary screen, biochemical, fluorescence polarization, FP-Rh probe, HTS | recombinant PME-1 | 320,000 tested, 0.53% active | inhibition, % at 5.9 µM | AID 2130, 2009;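 active means inhibition above the campaign mean of all compounds plus 3 SD, cut at about 26% in these data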;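 further: competitive labeling of PME-1 active site by serine hydrolase directed probe; inhibitors block probe labeling so polarization falls and inhibition rises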
Target sequence (Q9Y570 whole entry, looked up): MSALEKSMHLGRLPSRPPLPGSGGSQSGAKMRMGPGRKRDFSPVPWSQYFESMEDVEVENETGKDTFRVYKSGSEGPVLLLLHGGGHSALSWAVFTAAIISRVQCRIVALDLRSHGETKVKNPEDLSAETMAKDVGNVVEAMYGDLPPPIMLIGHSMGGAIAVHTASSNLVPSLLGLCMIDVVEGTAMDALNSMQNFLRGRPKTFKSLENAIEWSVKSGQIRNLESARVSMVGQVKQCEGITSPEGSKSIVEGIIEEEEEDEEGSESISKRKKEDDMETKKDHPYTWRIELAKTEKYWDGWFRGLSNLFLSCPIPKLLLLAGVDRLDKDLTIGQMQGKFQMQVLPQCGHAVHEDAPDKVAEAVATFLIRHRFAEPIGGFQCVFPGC
LYPLA1 inh: LYPLA1 inhibitors, primary screen, counter-screen for PME1 inhibitor project, biochemical, fluorescence polarization, FP-Rh probe ABPP; Acyl-protein thioesterase 1 (Homo sapiens), O75608; recombinant LYPLA1; inhibition, % at 5.9 µM; 320,000 tested, 0.16% active;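 active means inhibition above the mean of all tested compounds plus 3 SD, set per campaign, cut at about 14% in these data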;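 further: inhibitors block serine hydrolase probe labeling of LYPLA1 so polarization falls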
LYPLA1 confirm: LYPLA1 inhibitors, retest, confirmation, counter-screen for PME1 inhibitor project, biochemical, fluorescence polarization, FP-Rh probe ABPP. shares compounds with LYPLA1 inh. AID 2233, 2010. inhibition, % at 5.9 µM. 480 tested, 69% active. recombinant LYPLA1;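 active means mean inhibition across replicates above the hit cutoff set in the primary screen, cut at about 15% in these data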;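 further: loss of FP-Rh probe labeling of LYPLA1 seen as lower polarization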
Numbers stand for hits. This is a sample that favours compounds with a hit; in the whole collection about 0.99% have one here.

For O=C1c2ccccc2-c2onc3c(N4CCN(CCO)CC4)cc(N4CCN(C(=O)c5ccco5)CC4)c1c23 the results were Fam108B counter inactive, LYPLA2 counter inactive, PME-1 primary inactive, LYPLA1 inh 17 and LYPLA1 confirm inactive.
For CCOc1ccc(C(=O)CSc2nnc3ccccn23)cc1 the results were Fam108B counter inactive, LYPLA2 counter inactive, RBBP9 inh inactive, PME-1 primary inactive and LYPLA1 inh inactive.
For COc1cc(-c2cc(C(=O)Nc3ccc(S(=O)(=O)NCc4ccco4)cc3)c3ccccc3n2)cc(OC)c1OC the results were Fam108B counter inactive, LYPLA2 counter inactive, RBBP9 inh inactive, PME-1 primary inactive and LYPLA1 inh inactive.
For COc1cc(NC(=O)C2CCC(CNc3c(N4CCCCC4)c(=O)c3=O)CC2)cc(OC)c1 (stereo not drawn) the results were Fam108B counter inactive, LYPLA2 counter inactive, RBBP9 inh inactive, PME-1 primary inactive, LYPLA1 inh 24 and LYPLA1 confirm 31.
CCCCC/C=N/NC(=O)c1[nH]c2ccc([N+](=O)[O-])cc2c1C was read as Fam108B counter inactive, LYPLA2 counter inactive, RBBP9 inh inactive, PME-1 primary inactive, LYPLA1 inh 15 and LYPLA1 confirm 40.
`NC(Cc1c[nH]c2ccccc12)C(=O)NCc1ccco1` (stereo not drawn) gave Fam108B counter inactive, LYPLA2 counter inactive, RBBP9 inh inactive, PME-1 primary inactive and LYPLA1 inh inactive.
`COc1cc(NC(=O)C2CCC(CNc3c(N4CCC(C)CC4)c(=O)c3=O)CC2)cc(OC)c1` (stereo not drawn) gave Fam108B counter inactive, LYPLA2 counter inactive, RBBP9 inh inactive, PME-1 primary inactive, LYPLA1 inh 39 and LYPLA1 confirm 40.
CC1CN(Cc2cc(=O)oc3cc(O)c(Cl)cc23)CC(C)O1 (stereo not drawn) was read as Fam108B counter inactive, LYPLA2 counter inactive, PME-1 primary inactive, LYPLA1 inh 16 and LYPLA1 confirm 42.
Screening O=C(OCC(O)COC(=O)c1cccnc1)c1cccnc1 returned Fam108B counter inactive, LYPLA2 counter inactive, RBBP9 inh inactive, PME-1 primary inactive and LYPLA1 inh inactive.
CON1C(=O)C(=O)N(OC)C(C)(C)C1(C)C was read as Fam108B counter inactive, LYPLA2 counter inactive, RBBP9 inh inactive, PME-1 primary inactive and LYPLA1 inh inactive.
COc1ccc(NC(=O)C2CCC(CNc3c(N4CCC(C)CC4)c(=O)c3=O)CC2)cc1OC (stereo not drawn) was read as Fam108B counter inactive, LYPLA2 counter inactive, RBBP9 inh inactive, PME-1 primary inactive, LYPLA1 inh 24 and LYPLA1 confirm 26.
CCCCc1cc(=O)oc2cc(OCc3cc(OC)c(OC)c(OC)c3)c(Cl)cc12 was read as Fam108B counter inactive, LYPLA2 counter inactive, RBBP9 inh inactive, PME-1 primary inactive, LYPLA1 inh 16 and LYPLA1 confirm 27.
`CCn1c2ccccc2c2nnc(SCc3ccc(C(=O)OC)o3)nc21` gave Fam108B counter inactive, LYPLA2 counter inactive, RBBP9 inh inactive, PME-1 primary inactive, LYPLA1 inh 15 and LYPLA1 confirm 22.
`Cc1cccc(C(=O)Nc2ccc3ccccc3c2)c1` gave Fam108B counter inactive, LYPLA2 counter inactive, PME-1 primary inactive and LYPLA1 inh inactive.
For COC(=O)c1cc(S(=O)(=O)N2CCOCC2)c(Cl)cc1N1CCOCC1 the results were Fam108B counter inactive, LYPLA2 counter inactive, RBBP9 inh inactive, PME-1 primary inactive and LYPLA1 inh inactive.
Screening COc1ccc(CCNC(=O)COc2ccc(-c3ccc(C#N)cc3)cc2)cc1 returned Fam108B counter inactive, LYPLA2 counter inactive, RBBP9 inh inactive, PME-1 primary inactive and LYPLA1 inh inactive.
